In ChEMBL document CHEMBL4387722:
pEC50, pIC50: −log10 of the molar value.

Legend:
[1] = Cytotoxicity against human HEK293 cells assessed as reduction in cell viability after 48 hrs by Alamar blue assay; assay type: cell-based
Summary of the method: (§1)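 Alamar Blue viability read-out. Human liver (THLE-3) and kidney (HEK 293) cells incubated with compound for 48 h. Tested in dose-response to derive CC50.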

[2] = biological target: T1, Tyrosine-protein phosphatase non-receptor type 2 (Homo sapiens, UniProt P17706); assay: Inhibition of human PTPN2 expressed in Escherichia coli Rosetta 2 (DE3) using pNPP as substrate after 45 mins by spectrophotometric method
T1 sequence (P17706 whole entry): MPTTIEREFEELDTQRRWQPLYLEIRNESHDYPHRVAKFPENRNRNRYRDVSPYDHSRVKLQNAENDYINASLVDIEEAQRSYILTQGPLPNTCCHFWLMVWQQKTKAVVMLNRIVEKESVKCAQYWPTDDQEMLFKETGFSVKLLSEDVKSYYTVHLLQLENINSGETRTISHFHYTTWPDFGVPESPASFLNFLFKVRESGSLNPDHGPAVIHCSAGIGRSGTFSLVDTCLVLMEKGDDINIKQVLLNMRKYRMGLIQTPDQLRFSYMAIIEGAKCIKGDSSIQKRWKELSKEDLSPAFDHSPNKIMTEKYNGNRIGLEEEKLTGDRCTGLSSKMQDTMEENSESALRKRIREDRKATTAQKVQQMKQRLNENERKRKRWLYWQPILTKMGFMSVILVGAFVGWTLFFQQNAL

HSP60/HSP10 = HSP60/HSP10 (Homo sapiens, UniProt P10809); assay: Inhibition of human HSP60 expressed in Escherichia coli Rosetta 2(DE3)/human HSP10 expressed in Escherichia coli Rosetta 2(DE3) pLysS cells assessed as reduction in HSP60/HSP10-mediated denatured pig heart mitochondrial MDH refolding by measuring MDH enzyme activity using sodium mesoxalate as substrate after 40 to 60 mins by spectrometric analysis
[3] = Inhibition of refolded rhodanese (unknown origin) preincubated with Escherichia coli GroEL/GroES for 60 mins by measuring rhodanese enzyme activity followed by compound addition by Fe(SCN)3 dye based spectrometric analysis; parameters: species or system Homo sapiens
[4] = Cytotoxicity against human THLE3 cells assessed as reduction in cell viability after 48 hrs by Alamar blue assay; assay type: cell-based; summary of the method: as §1
[5] = system: Mycobacterium tuberculosis; assay: Antitubercular activity against Mycobacterium tuberculosis H37Rv after 5 days at 200 uM relative to control; assay type: functional; conditions: 120 h
Summary of the method: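 M. tuberculosis grown in liquid culture with compound at a fixed 200 μM for 5 days. Growth inhibition expressed as percent of control.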

[6] = biological target: T2, Tyrosine-protein phosphatase non-receptor type 1 (Homo sapiens, UniProt P18031); assay: Inhibition of human PTPN1 expressed in Escherichia coli Rosetta 2 (DE3) using pNPP as substrate after 45 mins by spectrophotometric method
T2 sequence (P18031 whole entry): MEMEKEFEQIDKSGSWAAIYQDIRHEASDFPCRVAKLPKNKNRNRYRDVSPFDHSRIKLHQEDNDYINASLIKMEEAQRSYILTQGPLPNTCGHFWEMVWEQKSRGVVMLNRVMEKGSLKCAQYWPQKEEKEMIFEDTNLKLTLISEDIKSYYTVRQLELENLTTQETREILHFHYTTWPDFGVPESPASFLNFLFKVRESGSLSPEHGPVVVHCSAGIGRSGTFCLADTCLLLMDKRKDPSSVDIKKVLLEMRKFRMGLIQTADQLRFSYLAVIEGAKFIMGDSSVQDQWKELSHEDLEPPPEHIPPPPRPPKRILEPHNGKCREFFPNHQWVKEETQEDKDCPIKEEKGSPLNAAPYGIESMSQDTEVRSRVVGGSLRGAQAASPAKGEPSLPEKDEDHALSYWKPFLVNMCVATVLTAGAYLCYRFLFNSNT

[7] = biological target: T3, Malate dehydrogenase, mitochondrial (Sus scrofa, UniProt P00346); assay: Inhibition of refolded pig heart mitochondrial MDH preincubated with Escherichia coli GroEL/GroES for 45 mins using sodium mesoxalate as substrate followed by compound addition and measured after 20 to 30 mins by spectrometric analysis
T3 sequence (P00346 whole entry): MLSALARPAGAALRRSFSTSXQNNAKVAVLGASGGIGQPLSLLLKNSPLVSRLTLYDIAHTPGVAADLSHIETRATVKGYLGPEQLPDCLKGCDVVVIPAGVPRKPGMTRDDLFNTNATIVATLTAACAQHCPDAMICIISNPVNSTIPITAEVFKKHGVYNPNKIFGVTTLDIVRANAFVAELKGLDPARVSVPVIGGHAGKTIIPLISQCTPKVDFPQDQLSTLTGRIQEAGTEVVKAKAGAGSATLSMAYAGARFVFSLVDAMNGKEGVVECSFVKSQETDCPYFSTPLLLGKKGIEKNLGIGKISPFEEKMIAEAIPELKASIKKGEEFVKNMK

[8] = biological target: T4, Tyrosine-protein phosphatase non-receptor type 5 (Homo sapiens, UniProt P54829); assay: Inhibition of human PTPN5 expressed in Escherichia coli Rosetta 2 (DE3) using pNPP as substrate after 45 mins by spectrophotometric method
T4 sequence (P54829 whole entry): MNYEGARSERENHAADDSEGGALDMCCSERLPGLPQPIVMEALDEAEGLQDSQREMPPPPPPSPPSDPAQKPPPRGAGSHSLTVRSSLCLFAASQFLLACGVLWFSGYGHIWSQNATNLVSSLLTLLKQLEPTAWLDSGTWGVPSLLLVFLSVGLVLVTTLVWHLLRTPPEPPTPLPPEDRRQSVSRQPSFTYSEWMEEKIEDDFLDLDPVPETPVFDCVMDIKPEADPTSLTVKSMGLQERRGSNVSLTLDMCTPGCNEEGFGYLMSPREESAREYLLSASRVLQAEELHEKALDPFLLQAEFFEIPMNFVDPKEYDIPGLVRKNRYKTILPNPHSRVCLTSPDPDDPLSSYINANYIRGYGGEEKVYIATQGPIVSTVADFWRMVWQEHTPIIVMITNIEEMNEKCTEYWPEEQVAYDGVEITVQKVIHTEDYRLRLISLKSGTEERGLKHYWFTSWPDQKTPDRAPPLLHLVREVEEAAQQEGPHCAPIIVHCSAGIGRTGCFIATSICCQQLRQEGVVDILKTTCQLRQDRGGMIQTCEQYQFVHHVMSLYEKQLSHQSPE

[9] = biological target: T5, Phosphotyrosine protein phosphatase (Mycobacterium tuberculosis, UniProt A0A045ISB3); assay: Inhibition of Mycobacterium tuberculosis His-tagged PtpB expressed in Escherichia coli Rosetta 2 (DE3) using pNPP as substrate after 30 mins by spectrophotometric method
T5 sequence (A0A045ISB3 whole entry): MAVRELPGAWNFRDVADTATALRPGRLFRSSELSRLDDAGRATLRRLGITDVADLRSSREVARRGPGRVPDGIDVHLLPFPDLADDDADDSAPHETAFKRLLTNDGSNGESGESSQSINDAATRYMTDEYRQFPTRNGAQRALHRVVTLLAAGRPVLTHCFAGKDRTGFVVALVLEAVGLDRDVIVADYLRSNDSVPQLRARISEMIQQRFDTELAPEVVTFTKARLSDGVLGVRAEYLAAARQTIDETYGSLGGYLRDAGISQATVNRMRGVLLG

[10] = system: Mycobacterium tuberculosis; assay: Antitubercular activity against Mycobacterium tuberculosis H37Rv after 5 days; assay type: functional, organism-based; conditions: 120 h

Sequence of HSP60/HSP10 (P10809 whole entry): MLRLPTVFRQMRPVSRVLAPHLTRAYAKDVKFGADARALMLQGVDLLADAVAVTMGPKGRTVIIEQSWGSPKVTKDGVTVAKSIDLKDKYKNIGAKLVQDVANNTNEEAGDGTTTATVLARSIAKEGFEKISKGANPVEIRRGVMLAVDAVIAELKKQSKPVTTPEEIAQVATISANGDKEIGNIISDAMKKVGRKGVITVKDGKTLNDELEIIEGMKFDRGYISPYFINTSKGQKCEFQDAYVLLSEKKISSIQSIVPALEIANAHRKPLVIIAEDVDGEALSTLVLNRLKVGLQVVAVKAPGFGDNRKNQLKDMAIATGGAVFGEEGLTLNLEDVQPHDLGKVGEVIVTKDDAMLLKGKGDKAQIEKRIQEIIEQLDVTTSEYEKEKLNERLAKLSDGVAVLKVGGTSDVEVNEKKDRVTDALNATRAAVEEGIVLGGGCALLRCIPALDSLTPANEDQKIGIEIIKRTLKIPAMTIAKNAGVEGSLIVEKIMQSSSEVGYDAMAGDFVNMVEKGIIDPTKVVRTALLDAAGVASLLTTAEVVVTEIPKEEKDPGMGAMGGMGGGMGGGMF
Sequence of HSP60/HSP10 (P61604 whole entry, further chain): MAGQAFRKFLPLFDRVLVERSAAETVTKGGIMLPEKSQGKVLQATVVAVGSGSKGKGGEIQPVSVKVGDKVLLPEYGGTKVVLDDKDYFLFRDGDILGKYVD

Row | Structure (SMILES) | CC50 at 48 h [1] [µM] | pIC50 [2] | pIC50 (HSP60/HSP10) | pIC50 [3] | CC50 at 48 h [4] [µM] | inhibition at 200 µM [5] [%] | pIC50 [6] | pIC50 [7] | pIC50 [8] | pIC50 [9] | pEC50 [10]
1 | Cc1cccc(S(=O)(=O)Nc2ccc3oc(-c4ccccc4)nc3c2)c1 | 69 | 4.24 | < 4.00 | < 4.00 | 38 | 82 | 4.28 | < 4.20 | 4.41 | 4.20 | 3.79
2 | O=S(=O)(Nc1ccc(-c2nc3ccccc3o2)cc1)c1cccc(O)c1 | > 100 | < 4.00 | 4.21 | < 4.00 | 97 | 61 | < 4.00 | < 4.20 | 4.08 | 4.10 | 3.72
3 | O=S(=O)(Nc1ccc(-c2nc3cc(NS(=O)(=O)c4ccccc4Br)ccc3o2)cc1)c1ccccc1Br | – | 4.55 | – | – | – | 50 | 4.62 | – | 4.51 | 4.70 | < 3.70
4 | O=S(=O)(Nc1ccc2oc(-c3ccccc3)nc2c1)c1cccc(F)c1 | 68 | < 4.00 | < 4.00 | < 4.00 | 41 | 56 | 4.15 | < 4.20 | 4.38 | 4.03 | < 3.70
5 | Nc1ccccc1S(=O)(=O)Nc1ccc(-c2nc3cc(NS(=O)(=O)c4ccccc4N)ccc3o2)cc1 | – | 4.60 | – | – | – | 58 | 4.47 | – | 4.29 | 4.77 | < 3.70
6 | CS(=O)(=O)Nc1ccc2oc(-c3ccc(NS(=O)(=O)c4ccc(Cl)s4)cc3)nc2c1 | – | < 4.00 | – | – | – | 85 | 4.14 | – | < 4.00 | 4.34 | 3.98
7 | COc1ccc(S(=O)(=O)Nc2ccc3oc(-c4ccccc4)nc3c2)cc1 | 91 | 4.30 | < 4.00 | < 4.00 | 53 | 75 | 4.34 | < 4.20 | 4.43 | 4.14 | 3.78
8 | O=S(=O)(Nc1ccc(-c2nc3ccccc3o2)cc1)c1ccc(O)cc1 | > 100 | < 4.00 | 4.11 | < 4.00 | > 100 | 77 | 4.15 | < 4.20 | 4.09 | 4.03 | < 3.70
9 | O=S(=O)(Nc1ccc(-c2nc3cc(NS(=O)(=O)c4cccc(F)c4)ccc3o2)cc1)c1cccc(F)c1 | – | 4.49 | – | – | – | 48 | 4.44 | – | 4.51 | 4.89 | < 3.70
10 | Nc1ccc(S(=O)(=O)Nc2ccc(-c3nc4cc(NS(=O)(=O)c5ccc(N)cc5)ccc4o3)cc2)cc1 | – | 4.49 | – | – | – | 51 | 4.57 | – | 4.39 | 4.80 | < 3.70
11 | COc1ccc(S(=O)(=O)Nc2ccc(-c3nc4ccccc4o3)cc2)cc1 | > 100 | 4.28 | < 4.00 | < 4.00 | 86 | 72 | 4.38 | < 4.20 | 4.35 | 4.21 | 3.75
12 | CS(=O)(=O)Nc1ccc(-c2nc3cc(NS(C)(=O)=O)ccc3o2)cc1 | – | < 4.00 | – | – | – | 62 | < 4.00 | – | < 4.00 | < 4.00 | < 3.70
13 | COc1cccc(S(=O)(=O)Nc2ccc(-c3nc4ccccc4o3)cc2)c1 | > 100 | 4.17 | 4.10 | < 4.00 | 84 | 74 | 4.29 | < 4.20 | 4.32 | 4.17 | 3.81
